From ChEMBL document CHEMBL1148833, “3-Hydroxychromones as cyclin-dependent kinase inhibitors: synthesis and biological evaluation” (Bioorg Med Chem Lett, 2007)

How the values were obtained:
[1] = target: Cyclin-dependent kinase 2 (Homo sapiens, UniProt P24941); assay: Inhibition of CDK2
[2] = test system: EJ; assay: Cytotoxicity against EJ cells after 48 hrs; format: functional; conditions: Homo sapiens
Method in brief: (§1)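 Exponentially growing cells exposed to compound at various concentrations for 48 h, then cell numbers measured; concentration giving 50% growth inhibition determined; means of three experiments.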

[3] = target: Cyclin-dependent kinase 1 (Homo sapiens, UniProt P06493); assay: Inhibition of CDK1
[4] = test system: MDA-MB-468; assay: Cytotoxicity against MDA-MB-468 cells after 48 hrs; format: functional; conditions: Homo sapiens, MDA-MB-468, 48 h; method in brief: as §1
[5] = test system: SW-620; assay: Cytotoxicity against SW620 cells after 48 hrs; format: functional; conditions: Homo sapiens, SW-620, 48 h; method in brief: as §1
[6] = test system: HCT-116; assay: Cytotoxicity against HCT116 cells after 48 hrs; format: functional; conditions: Homo sapiens, HCT-116, 48 h; method in brief: as §1

Chain of Cyclin-dependent kinase 1 (P06493 whole entry): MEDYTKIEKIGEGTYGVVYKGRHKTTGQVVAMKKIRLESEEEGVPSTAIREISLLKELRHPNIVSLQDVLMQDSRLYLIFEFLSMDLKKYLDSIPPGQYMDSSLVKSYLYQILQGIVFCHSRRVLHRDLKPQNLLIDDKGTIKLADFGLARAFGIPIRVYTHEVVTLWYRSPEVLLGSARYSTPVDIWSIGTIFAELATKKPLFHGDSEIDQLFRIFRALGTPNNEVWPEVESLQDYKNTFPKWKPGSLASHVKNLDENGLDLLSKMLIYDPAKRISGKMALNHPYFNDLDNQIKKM

Row | SMILES | IC50 [1] | GI50 [2] | other results
1 | O=c1c(O)c(-c2ccc(O)c(O)c2)oc2ccccc12 | 4 µM |  | 
2 | O=c1cc(-c2ccc(O)c(O)c2)oc2c(O)c(O)ccc12 | > 500 µM |  | 
3 | O=c1cc(-c2ccc(O)c(O)c2)oc2ccccc12 | > 500 µM |  | 
4 | CCN(CC)c1cc(C)cc2c(=O)c(O)c(-c3ccc(O)c(O)c3)oc12 | 1.6 µM |  | 
5 | Cc1cc(N)c2oc(-c3ccc(O)c(O)c3)c(O)c(=O)c2c1 | 0.63 µM |  | 
6 | Cc1cc(N2C(=O)CNC2=O)c2oc(-c3ccc(O)c(O)c3)c(O)c(=O)c2c1 | 4 µM |  | 
7 | Cc1cc(N2C(=O)CN(C)C2=O)c2oc(-c3ccc(O)c(O)c3)c(O)c(=O)c2c1 | 0.056 µM | 1.1 µM | 
8 | Cc1cc(N2CCCS2(=O)=O)c2oc(-c3ccc(O)c(O)c3)c(O)c(=O)c2c1 |  | 0.6 µM | IC50 [3]: 0.13 µM; GI50 [4]: 1 µM; GI50 [5]: 0.9 µM; GI50 [6]: 0.28 µM
9 | Cc1cc(N2CCCC2)c2oc(-c3ccc(O)c(O)c3)c(O)c(=O)c2c1 | 3 µM |  | 
10 | Cc1cc(N2CCCCC2)c2oc(-c3ccc(O)c(O)c3)c(O)c(=O)c2c1 | 2.6 µM |  | 
11 | Cc1cc(N2CCN(C)CC2)c2oc(-c3ccc(O)c(O)c3)c(O)c(=O)c2c1 | 0.64 µM |  | 
12 | Cc1cc(N2C(=O)CCC2=O)c2oc(-c3ccc(O)c(O)c3)c(O)c(=O)c2c1 | 1.5 µM | 1.2 µM | 
13 | Cc1cc(N2CCCS2(=O)=O)c2oc(-c3ccc(O)cc3)c(O)c(=O)c2c1 |  | 0.27 µM | IC50 [3]: 0.45 µM; GI50 [4]: 0.62 µM; GI50 [5]: 0.57 µM; GI50 [6]: 0.34 µM
14 | Cc1cc(N2CCCC2=O)c2oc(-c3ccc(O)c(O)c3)c(O)c(=O)c2c1 | 1.6 µM |  | 
15 | Cc1cc(N2C(=O)CCCC2=O)c2oc(-c3ccc(O)c(O)c3)c(O)c(=O)c2c1 | 4.4 µM |  | 
16 | Cc1cc(N2CCCS2(=O)=O)c2oc(-c3ccc(O)c(C#N)c3)c(O)c(=O)c2c1 |  |  | IC50 [3]: 0.16 µM
17 | Cc1cc(N2CCCS2(=O)=O)c2oc(-c3ccc(O)c(C(F)(F)F)c3)c(O)c(=O)c2c1 | 1.7 µM | 1.3 µM | IC50 [3]: 0.063 µM; GI50 [6]: 0.91 µM
18 | Cc1cc(N2CCCS2(=O)=O)c2oc(-c3ccc(O)c(Cl)c3)c(O)c(=O)c2c1 | 0.19 µM | 0.065 µM | IC50 [3]: 0.033 µM; GI50 [4]: 0.18 µM; GI50 [5]: 0.064 µM; GI50 [6]: 0.037 µM
19 | Cc1cc(N2CCCS2(=O)=O)c2oc(-c3ccc(O)c(Br)c3)c(O)c(=O)c2c1 |  | 0.064 µM | IC50 [3]: 0.019 µM; GI50 [4]: 0.23 µM; GI50 [5]: 0.052 µM; GI50 [6]: 0.017 µM
20 | O=c1c(O)c(-c2ccc(O)c(O)c2)oc2cc(O)ccc12 [FISETIN] | 5 µM |  | 
21 | O=c1cc(-c2ccc(O)c(O)c2)oc2cc(O)cc(O)c12 [LUTEOLIN] | 20 µM |  | 
22 | O=c1c(O)c(-c2ccc(O)c(O)c2)oc2cc(O)cc(O)c12 [QUERCETIN] | 40 µM |  | 
